Assay results pooled from the literature.
Compare with care: the assays were run in different laboratories.

CCc1cc(-c2noc(-c3cc(OC)nc(C4CCCC4)c3)n2)cc(C)c1OC[C@@H](O)CO — concentration (Wistar rat, plasma; oral, 0.1 mg/kg, 3 h, single dose): 6.2 ng/mL
COc1cccc(-c2n[nH]c(SCc3ccccn3)n2)c1OC — concentration (male Sprague-Dawley rat, plasma; oral, 10 mg/kg, 30 min, single dose): 21400 ng/mL
COc1ccc2c(=O)n(C)c(-c3ccccc3)nc2c1 — concentration (male Sprague-Dawley rat, brain; oral, 30 mg/kg, 30 min, single dose): 20.4 ng/g
CCOC(=O)C1=C(C)N/C(=C/c2cc(C)n(-c3ccc(CN4CCCCC4)cc3)c2C)C1=O — half-life (metabolic stability; mouse, liver microsomes; 1 µM): 29 min
CCOC(=O)[C@@]12C[C@@H]1[C@@H](n1ccc3c(NC)nc(C#Cc4ccc(Cl)s4)nc31)[C@H](O)[C@@H]2O — concentration (male Sprague-Dawley rat, plasma; intravenous, 0.5 mg/kg, 4 h): 1.88 ng/mL
CC1=C(C(=O)OC(C)(C)C)C(=O)/C(=C\c2cc(C)n(-c3ccccc3C(F)(F)F)c2C)N1 — half-life (metabolic stability; mouse, liver microsomes; 1 µM): 20 min
Cc1noc(C)c1Cn1cc(N2C(=O)N(Cc3cccc(O)c3)C(C)(C)C2=O)cn1 — concentration (male Sprague-Dawley rat, plasma; oral, 100 mg/kg, 2 h, single dose): 3.8 ng/mL
Oc1c(Br)cc(Cl)c2cccnc12 — half-life (Sprague-Dawley rat, plasma; intravenous, 2 mg/kg): 534 min
CC1=C(C(=O)OCc2ccccc2)C(=O)/C(=C\c2cc(C)n(-c3ccccc3C(F)(F)F)c2C)N1 — half-life (metabolic stability; mouse, liver microsomes; 1 µM): 3.1 min
CCc1cc(C(=O)NC)c2nccc(N3CCc4c(cc(Cn5ccnc5)cc4-c4cn(C)nc4C(F)(F)F)C3=O)c2c1 — C0 (male Sprague-Dawley rat, plasma; intravenous, 3 mg/kg): 2600 ng/mL
COC(=O)[C@H](N)CSSC[C@@H](N)C(=O)OC — half-life (chemical stability; rat, plasma): 8.14 min
CCOC(=O)C1=C(C)N/C(=C/c2cc(C)n(-c3ccc(CN(C)C)cc3)c2C)C1=O — half-life (metabolic stability; mouse, liver microsomes; 1 µM): 56 min
Cc1noc(C)c1Cn1cc(N2C(=O)CN(Cc3cccc(O)c3)C2=O)cn1 — concentration (male Sprague-Dawley rat, plasma; intravenous, 1 mg/kg, 30 min): 12.1 ng/mL
COc1cc2c3c(n(CCCN4CCOCC4)c(=O)c2cc1OC)-c1cc2c(cc1C3=O)OCO2 — half-life (female Fischer 344 rat, plasma; intravenous, 12 mg/m², single dose): 252 min
